In ChEMBL document CHEMBL1123363, “(5-Amino-1,3-dimethyl-1H-pyrazol-4-yl)(2-fluorophenyl)methanones . A series of novel potential antipsychotic agents” (J Med Chem, 1986):
Calls of active or inactive are those of the source. No cut-off for these calls is given here.

What was measured:
[1] = species: Rattus norvegicus; assay: Compound was tested for its potential to produce clonic seizures in rats; + indicates compound is causing seizures; assay type: functional, organism-based
How it was run: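 Any sign of seizure marked the compound as seizure-causing; the outcome was not quantified.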

[2] = target: Dopamine receptor; assay: Binding affinity for dopamine receptor in rat striatal membrane using [3H]haloperidol as radioligand; assay type: cell membranes, Striatum
How it was run: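 Nonspecific binding defined with (+)-butaclamol at 0.1 μM final. IC50 fitted by nonlinear curve fit from four or five concentrations in triplicate.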

[3] = target: T1, Adrenergic receptor alpha-2 (Rattus norvegicus, UniProt P22086+P19328+P22909); assay: Binding affinity against alpha-2 adrenergic receptor in rat brain using [3H]- clonidine
T1 sequence (P22086 whole entry): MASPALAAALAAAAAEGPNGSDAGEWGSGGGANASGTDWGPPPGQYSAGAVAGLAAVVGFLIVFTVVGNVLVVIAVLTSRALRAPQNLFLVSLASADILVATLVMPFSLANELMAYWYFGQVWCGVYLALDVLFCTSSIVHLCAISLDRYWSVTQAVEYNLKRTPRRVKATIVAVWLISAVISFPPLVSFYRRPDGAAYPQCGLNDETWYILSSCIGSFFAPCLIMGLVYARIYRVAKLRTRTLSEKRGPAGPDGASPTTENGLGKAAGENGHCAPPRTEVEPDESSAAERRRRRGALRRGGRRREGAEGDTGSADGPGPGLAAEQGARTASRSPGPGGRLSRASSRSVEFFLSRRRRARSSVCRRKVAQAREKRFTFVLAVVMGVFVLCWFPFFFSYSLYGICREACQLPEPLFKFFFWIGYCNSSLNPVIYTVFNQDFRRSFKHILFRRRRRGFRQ
T1 sequence (P19328 whole entry): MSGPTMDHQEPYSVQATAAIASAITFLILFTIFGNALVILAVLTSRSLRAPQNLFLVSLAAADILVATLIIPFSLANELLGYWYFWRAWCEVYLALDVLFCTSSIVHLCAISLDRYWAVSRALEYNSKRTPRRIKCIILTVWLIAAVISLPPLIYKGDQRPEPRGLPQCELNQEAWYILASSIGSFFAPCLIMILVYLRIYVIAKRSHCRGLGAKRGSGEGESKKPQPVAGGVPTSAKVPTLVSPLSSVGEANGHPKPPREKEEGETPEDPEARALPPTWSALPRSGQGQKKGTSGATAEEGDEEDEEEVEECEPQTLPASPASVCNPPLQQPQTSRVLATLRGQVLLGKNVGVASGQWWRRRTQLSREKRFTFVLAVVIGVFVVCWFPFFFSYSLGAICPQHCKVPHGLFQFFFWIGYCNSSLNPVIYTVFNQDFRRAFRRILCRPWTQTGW
T1 sequence (P22909 whole entry): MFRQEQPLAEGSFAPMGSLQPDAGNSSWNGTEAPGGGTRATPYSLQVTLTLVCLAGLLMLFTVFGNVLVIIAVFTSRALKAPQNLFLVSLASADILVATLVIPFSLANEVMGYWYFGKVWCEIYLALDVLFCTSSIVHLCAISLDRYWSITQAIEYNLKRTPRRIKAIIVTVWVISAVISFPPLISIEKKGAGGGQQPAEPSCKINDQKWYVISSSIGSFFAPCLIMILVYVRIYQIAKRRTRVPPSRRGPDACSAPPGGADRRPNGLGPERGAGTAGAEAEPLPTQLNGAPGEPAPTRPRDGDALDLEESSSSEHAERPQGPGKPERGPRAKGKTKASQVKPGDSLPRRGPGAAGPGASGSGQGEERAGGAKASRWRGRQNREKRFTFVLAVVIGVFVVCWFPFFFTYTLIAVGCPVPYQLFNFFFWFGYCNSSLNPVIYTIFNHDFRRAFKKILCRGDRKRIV

[4] = species: Rattus norvegicus; assay: Effective dose required for inhibition of conditional avoidance in rats; assay type: functional
How it was run: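 Fasted male Wistar rats (150–250 g) were trained to jump to a platform at a buzzer to avoid grid shock (1.1 mA/s). After oral dosing they were tested every 20 min for 6 h over 19 trials, 10 rats per dose, each rat used once. Peak effect was the mean of the four consecutive trials with the largest effect, computed from response latency. ED50 read graphically from at least three doses.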

[5] = target: GABA-A receptor; anion channel; assay: Displacement of [3H]GABA from rat brain Gamma-aminobutyric acid receptor
How it was run: (§1)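 GABA binding in membranes of rat whole brain minus cerebellum and brain stem (male Long-Evans, 150–250 g), using [3H]-GABA at 25 nM final. GABA at 1 mM final was the reference. IC50 from four or five concentrations by nonlinear curve fitting.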

[6] = test system: Rattus norvegicus; assay: Compound was tested for its affect on the accumulation of the dopamine metabolite homovanillic acid (HAV) in the rat striatum at 25 mg/kg dose after peroral administration; assay type: functional; conditions: route oral
How it was run: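 Male Long–Evans rats were dosed orally and decapitated 2 h later. Striatal HVA was isolated on Sephadex G-10 and measured spectrofluorometrically, expressed as % control ± SEM.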

[7] = test system: Rattus norvegicus; assay: Compound was tested for its effect on Dopamine turnover in rat at dose of 64 mg/kg ip; assay type: functional; conditions: route intraperitoneal
How it was run: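 Rats were given compound or vehicle ip 30 min before α-methyl-p-tyrosine (250 mg/kg ip) and killed 4 h later. Brain NE and DA were measured spectrofluorometrically, with at least five determinations per value, and expressed as % of vehicle-treated levels ± SEM.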

[8] = species: Rattus norvegicus; assay: Compound was tested for adenylate cyclase activity in rat corpus striatum; assay type: functional
How it was run: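 Rat corpus striatum homogenates from male Long–Evans rats (200–300 g) were incubated with dopamine held at 20 μM while test compound concentration was varied. Cyclic AMP formed was measured by radioimmunoassay, with assays run in triplicate.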

[9] = Extrapyramidal side effect test in cebus monkey; assay type: functional; conditions: read-out: MED
How it was run: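 Groups of three to six were then dosed by gavage and observed hourly for 6–8 h for dystonia or dyskinesia. Any unequivocal sign counted as a positive response. Minimal effective dose was determined in at least three animals.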

[10] = target: Beta-1 adrenergic receptor (Rattus norvegicus, UniProt P18090); assay: Binding affinity against the beta-1 adrenergic receptor using [3H]- DHA
How it was run: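 β1 sites in rat cerebral cortex membranes (male Long-Evans, 150–250 g) with [3H]dihydroalprenolol at 0.5 nM final. (-)-Alprenolol at 1 μM final defined the reference. IC50 from four or five concentrations by nonlinear curve fit.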

[11] = target: Beta-2 adrenergic receptor (Rattus norvegicus, UniProt P10608); assay: Binding affinity against the beta-2 adrenergic receptor using [3H]- DHA
How it was run: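 β2 sites in rat cerebellum membranes (male Long-Evans, 150–250 g) with [3H]dihydroalprenolol at 0.5 nM final. (-)-Alprenolol at 1 μM final defined the reference. IC50 from four or five concentrations by nonlinear curve fit.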

[12] = target: T1, Adrenergic receptor alpha-2; assay: Binding affinity against the alpha-2 adrenergic receptor using [3H]- clonidine; assay type: protein assay
How it was run: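 α2 sites in rat cerebral cortex membranes (male Long-Evans, 150–250 g) labelled with [3H]clonidine at 0.4 nM final. (-)-Norepinephrine at 10 μM final was the reference. IC50 from four or five concentrations by nonlinear fit.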

[13] = target: Serotonin 2 (5-HT2) receptor (Rattus norvegicus, UniProt P30994+P08909+P14842); assay: Binding affinity towards 5-hydroxytryptamine 2 receptor using [3H]- spiroperidol; assay type: protein assay
How it was run: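 Serotonin-2 sites in rat cerebral cortex membranes (male Long-Evans, 150–250 g) with [3H]spiroperidol at 0.2 nM final. (+)-Butaclamol at 1.0 μM final was the reference. IC50 from four or five concentrations by nonlinear curve fitting.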

[14] = target: GABA-A receptor; anion channel; assay: Displacement of [3H]-GABA from rat brain Gamma-aminobutyric acid receptor; how it was run: as §1

Sequence of Beta-1 adrenergic receptor (P18090 whole entry): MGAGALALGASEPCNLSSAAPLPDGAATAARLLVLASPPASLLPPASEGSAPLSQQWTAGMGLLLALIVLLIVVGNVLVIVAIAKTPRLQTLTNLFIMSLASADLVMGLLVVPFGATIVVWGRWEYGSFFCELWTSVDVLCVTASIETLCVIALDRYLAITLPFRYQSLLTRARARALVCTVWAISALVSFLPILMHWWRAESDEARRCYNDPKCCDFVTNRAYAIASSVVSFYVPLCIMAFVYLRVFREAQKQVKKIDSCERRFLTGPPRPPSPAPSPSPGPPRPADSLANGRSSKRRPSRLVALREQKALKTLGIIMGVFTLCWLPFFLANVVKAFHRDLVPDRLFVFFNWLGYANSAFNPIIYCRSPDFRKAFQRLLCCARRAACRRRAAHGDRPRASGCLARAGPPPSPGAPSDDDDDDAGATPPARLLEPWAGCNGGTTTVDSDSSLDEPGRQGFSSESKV
Sequence of Beta-2 adrenergic receptor (P10608 whole entry): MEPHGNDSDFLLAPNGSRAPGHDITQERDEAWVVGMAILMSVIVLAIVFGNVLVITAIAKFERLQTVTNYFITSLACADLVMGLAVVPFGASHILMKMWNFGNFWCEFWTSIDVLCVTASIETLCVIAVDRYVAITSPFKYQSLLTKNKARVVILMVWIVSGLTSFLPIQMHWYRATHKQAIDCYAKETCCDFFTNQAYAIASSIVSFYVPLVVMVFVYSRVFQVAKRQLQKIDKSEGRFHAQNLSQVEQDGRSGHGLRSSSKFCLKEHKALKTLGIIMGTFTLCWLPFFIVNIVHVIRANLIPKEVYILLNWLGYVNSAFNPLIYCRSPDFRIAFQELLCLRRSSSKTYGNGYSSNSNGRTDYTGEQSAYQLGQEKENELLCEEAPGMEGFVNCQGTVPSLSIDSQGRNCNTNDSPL

Structure (SMILES) | Clonic seizures [1] | IC50 [2] [µM] | IC50 [3] [µM] | ED50 [4] [mg/kg] | IC50 [5] [µM] | Control [6] [%] | Control [7] [%] | IC50 [8] [µM] | minimal effective dose [9] [mg/kg] | IC50 [10] [µM] | IC50 [11] [µM] | IC50 [12] [µM] | IC50 [13] [µM] | IC50 [14] [µM]
Cc1nn(C)c(N)c1C(=O)c1ccccc1F | Active | > 10 | > 10 | 18 | > 10 |  |  |  |  |  |  |  |  | 
Cc1nn(C)c(NC(=O)CNCCCN2CCCCC2C)c1C(=O)c1ccccc1F (stereo not given) |  | > 10 | > 10 |  | > 10 | 95.8 | 96.6 | > 10 | > 200 |  |  |  |  | 
CCN(CC)CC(=O)Nc1c(C(=O)c2ccccc2F)c(C)nn1C |  |  |  |  |  | 114.9 |  | > 10 | > 100 | > 10 | > 10 | > 10 | > 10 | > 10
